MBD2 DNA inh: blocks human MBD2 binding to methylated DNA. inhibition, % at 4.4 µM. actives 0.31% (n = 370,000). TR-FRET, MBD2 binding to methylated oligonucleotide. Q9UBB5; in the data active = inhibition above about 13%
TDP2 absorb: blocks human TDP2 phosphodiesterase activity; O95551; recombinant TDP2, T5PNP hydrolysis, p-nitrophenol absorbance 415 nm; inhibition, % at 12.8 µM; actives 0.34% (n = 370,000); AID 720702;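 active = inhibition above the mean of all tested compounds plus 3 SD, set per campaign, cut at about 25% in these data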
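Assay system: Recombinant human TDP2 | Quantity: 120 nM TDP2 per well | Incubation: 2 h at 37 °C | Signal: Epi absorbance | Evaluation: Percent inhibition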
UHRF1 MBD2 ctr: human UHRF1 methylated DNA binding inhibitors. Q96T88. UHRF1 binding to methylated oligo, TR-FRET. inhibition, % at 4.4 µM. actives 0.75% (n = 370,000); in the data active = inhibition above about 21%;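 note: UHRF1 SRA domain binding a hemimethylated CpG hairpin DNA probe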
Target sequence (Q96T88 whole entry, looked up, the tested form may be a part): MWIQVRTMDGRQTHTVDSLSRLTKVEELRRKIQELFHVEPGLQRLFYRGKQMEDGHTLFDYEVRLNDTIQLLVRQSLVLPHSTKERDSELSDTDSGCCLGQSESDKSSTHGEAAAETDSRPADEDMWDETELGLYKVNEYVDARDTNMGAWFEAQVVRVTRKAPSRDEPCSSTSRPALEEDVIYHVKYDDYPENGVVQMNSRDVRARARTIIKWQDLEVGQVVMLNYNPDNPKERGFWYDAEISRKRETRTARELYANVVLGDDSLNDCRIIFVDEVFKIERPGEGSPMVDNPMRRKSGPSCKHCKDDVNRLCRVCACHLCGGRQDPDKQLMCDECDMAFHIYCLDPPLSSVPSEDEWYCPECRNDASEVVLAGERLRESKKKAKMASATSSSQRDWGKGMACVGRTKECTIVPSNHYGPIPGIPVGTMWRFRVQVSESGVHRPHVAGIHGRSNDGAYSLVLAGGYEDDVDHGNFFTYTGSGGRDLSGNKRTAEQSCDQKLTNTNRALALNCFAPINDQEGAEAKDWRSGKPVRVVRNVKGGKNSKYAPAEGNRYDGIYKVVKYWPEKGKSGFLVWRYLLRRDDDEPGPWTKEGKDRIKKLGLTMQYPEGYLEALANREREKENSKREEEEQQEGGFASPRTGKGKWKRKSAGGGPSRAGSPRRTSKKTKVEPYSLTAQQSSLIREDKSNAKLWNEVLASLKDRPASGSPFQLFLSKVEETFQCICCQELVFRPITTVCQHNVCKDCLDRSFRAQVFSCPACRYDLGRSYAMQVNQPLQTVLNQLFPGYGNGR
SIAE primary: human SIAE inhibition, primary screen; inhibition, % at 9.66 µM; SIAE FP-Rh probe binding, fluorescence polarization; actives 0.69% (n = 370,000); Q9HAT2;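 active = inhibition above a cutoff: mean of compounds within the control limits plus 3 SD of those, cut at about 17% in these data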
PRMT1 FP inh: inhibitors of human PRMT1. inhibition, % at 2.79 µM. actives 1.3% (n = 370,000). recombinant PRMT1, activity-based probe fluorescence polarization;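 active = inhibition above about 21% made by adding two undisclosed values, limit read from the data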
LEDGF integ inh: blocks HIV-1 LEDGF/p75-dependent DNA integration; TR-FRET IN-LEDGF/p75 DNA integration, Eu/Cy5; inhibition, % at 3.7 µM; actives 0.64% (n = 370,000);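 active = inhibition above the screen-wide mean plus 3 SD, cut at about 13% in these data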;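 note: signal is the Cy5 over europium emission ratio at 671 and 618 nm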
Of the large screens only hits and unclear results are named; the others gave an inactive call; ! = repeats disagree. Only some compounds are listed: those with a hit (about 3.3% of all), similar ones and a draw of the others.

Cc1[nH]n(C(N)=S)c(=O)c1C(c1ccccc1)C(C#N)C#N (stereo not given)	none
O=C(CN1CCC(NC(=O)Nc2ccc(Cl)cc2)CC1)Nc1ccc2c(c1)OCCO2	none
O=C(/C=C\c1ccc(-c2ccccc2)o1)c1ccccc1	PRMT1 FP inh 26.0
COCCNC(=O)COC(=O)c1cccnc1SC	UHRF1 MBD2 ctr 27
CN1CC(=O)N2[C@@H](C[C@]3(c4c[nH]c5ccccc45)c4ccccc4N(S(=O)(=O)c4ccccc4)[C@H]23)C1=O	none
CC(C)OC(=O)c1cn(-c2ccccc2)nc1-c1ccco1	PRMT1 FP inh 23.2
N[C@H](C(=O)N1CCC[C@@H]1C(=O)N1CCC2CCN(S(=O)(=O)c3ccccc3)CC21)c1ccccc1 (stereo not given in full)	none
CCC[C@H]1[C@@H](OC(=O)NC2CCC2)CC[C@@]23CCCN2C(=O)CCC[C@@H]13	none
COc1ccc(CSc2nnc(SCC(=O)Nc3ccc(S(N)(=O)=O)cc3)s2)cc1	none
CCN(CC)CCCNC(=O)c1cn(C)c2ccc(S(=O)(=O)N(C)C)cc2c1=O	UHRF1 MBD2 ctr 27
CCOc1ccc(S(=O)(=O)N2CCCC(C(=O)NCC3CCCO3)C2)cc1Cl (stereo not given)	UHRF1 MBD2 ctr 83
Cc1[nH]n(C(N)=S)c(=O)c1N=Nc1cccc(Cl)c1	none
Cc1ccc(S(=O)(=O)N(C)CC(=O)NNC(=O)CCNS(=O)(=O)c2cccc(C)c2)cc1	UHRF1 MBD2 ctr 34.2
CCOC(=O)CNS(=O)(=O)c1ccc(S(=O)(=O)N2CCCC2)cc1	none
CCOC(=O)N1CCN(C(=O)C[C@H]2C[C@@]3(C(=O)OC)C(=C[C@H](C(C)(C)C)O[C@@H]3C)N(Cc3cccc4ccccc34)C2=O)CC1	none
O=C(O)c1ccc(NC(=O)c2ccc(COc3ccccc3)o2)cc1	UHRF1 MBD2 ctr 26
CC1(C)Cc2c(c(-c3ccco3)nc3sc4c(NCC5CCCO5)ncnc4c23)CO1 (stereo not given)	PRMT1 FP inh 23
O=C(CCCc1c[nH]c2ccccc12)N1CCN(c2ccc(N3CCOCC3)nn2)CC1	SIAE primary 19
O=C(CSc1nnnn1C1CCCCC1)Nc1ccc2c(c1)OCO2	UHRF1 MBD2 ctr 21
COc1cc(/C=N/N2C(=O)CSC2=S)ccc1O	none
CCc1cc(SC#N)ccc1N	PRMT1 FP inh 23.9
CCCCCCN=C1CC(C)(C)CC(=O)/C1=C(/O)CCC	UHRF1 MBD2 ctr 23
Cc1ccc(OCc2ccc(C(=O)Nc3ccc(C(N)=O)cc3)o2)c([N+](=O)[O-])c1	UHRF1 MBD2 ctr 34
Cc1ccc(S(=O)(=O)N(C)C[C@@H]2Oc3ncc(C#CCC(C)C)cc3C(=O)N([C@H](C)CO)C[C@H]2C)cc1	UHRF1 MBD2 ctr 22.8
c1ccc(C2=NNC(=NC3CC3)SC2)cc1	PRMT1 FP inh 65
CCOC(=O)[C@]12CCCC3=C1N(CCC3)C(=O)[C@@H](CC(=O)NCc1cccc(C(F)(F)F)c1)C2	none
COC(=O)[C@]12C[C@H](CC(=O)NCCCN3CCCC3=O)C(=O)N(CCC3=CCCCC3)C1=C[C@H](C1CCCC1)O[C@@H]2C	none
COc1ccc(NC(=O)Cn2cc(C(C)=O)c3ccccc32)cc1	UHRF1 MBD2 ctr 94.0
CCOc1ccc(-n2c(COc3ccc(C)cc3)nnc2SCC(=O)c2ccc3ccccc3c2)cc1	none
O=C(Nc1ccc(Cl)c(-c2nc3ccccc3[nH]2)c1)c1ccc2c(c1)OCO2	none
Cc1ccc(C(=O)CSc2cc(C)[nH]c(=O)n2)cc1	none
COCCCN1C(=O)[C@H](CC(=O)N2CCSCC2)[C@]2(C(=O)OC)CCCCC=C12	none
O=C(Nc1ccc(C(O)(C(F)(F)F)C(F)(F)F)cc1)c1ccc(Cl)cc1	none
CCn1cc(/C=C/C(=O)Nc2ccn(Cc3c(F)c(F)cc(F)c3F)n2)cn1	PRMT1 FP inh 22.1
O=C(Cn1nnc(-c2ccncc2)n1)Nc1ccc(F)cc1F	none
CCN(CC)CCNc1ncnc2c1sc1nc(N3CCOCC3)c3c(c12)CCCC3	none
COc1cc(-c2csc(N3CCC(C(N)=O)CC3)n2)cc(OC)c1OC	none
CC(C)C[C@H]1COc2cc(Br)ccc2S(=O)(=O)N1Cc1cn(Cc2ccc(Br)cc2)nn1	none
O=S(=O)(NCC(c1cccnc1)N1CCOCC1)c1ccc(Cl)cc1 (stereo not given)	UHRF1 MBD2 ctr 25
Cc1cccn2c(/C=N/OCc3cccc(F)c3)c(-c3ccc(Cl)cc3)nc12	UHRF1 MBD2 ctr 23
COc1ccc(S(=O)(=O)NCc2cccs2)cc1	UHRF1 MBD2 ctr 47.9
CCOCC(=O)Nc1c(C(=O)OCC)oc2ccccc12	none
COc1cc(OC)c(NC(=S)NCc2ccccc2)cc1Cl	UHRF1 MBD2 ctr 65
S=C(NCCc1ccccc1)N1CCCC1	UHRF1 MBD2 ctr 27
Cc1cccc(CCNC(=O)Cn2nc(-c3ccccc3)ccc2=O)c1	none
CC1(C)Cc2ccccc2/C(=C/C(=O)N2CCCCCC2)N1	PRMT1 FP inh 22
O=C(Nc1nc(=O)c2ccccc2s1)c1ccccc1	PRMT1 FP inh 75
O=C(CSc1nc2ccccc2c(=O)n1-c1ccccc1)N1CCc2ccccc2C1	UHRF1 MBD2 ctr 28
CN(CCc1ccccc1)C(=O)c1cc2ccccn2n1	none
Nc1cccc(N2C(=O)c3cccc4c(N)ccc(c34)C2=O)c1	PRMT1 FP inh 113
CCOc1ccccc1C(=O)NCC(=O)NNC(=O)c1cccs1	UHRF1 MBD2 ctr 21.2
Cc1[nH]n(S(=O)(=O)c2ccccc2)c(=O)c1N=Nc1cccc(Cl)c1	UHRF1 MBD2 ctr 33.6
O=C(CSc1nnc(-c2ccccn2)n1-c1ccccc1)c1ccc(F)cc1	none
Cc1c(C(=O)Nc2ccc(S(=O)(=O)NCC3CCCO3)cc2)cccc1[N+](=O)[O-] (stereo not given)	UHRF1 MBD2 ctr 21
O=C(C[C@H]1C(=O)N(C2CCCCC2)C[C@@H]1c1ccccc1)Nc1ccc(Br)cc1	UHRF1 MBD2 ctr 21.6
CCOC(=O)c1sc2nc(OCc3cccnc3)cc(C)c2c1N	MBD2 DNA inh 25, UHRF1 MBD2 ctr 55
CC(=O)N/C(N)=N/c1nc(=O)c2ccccc2s1	none
CCC[C@H]1[C@@H](OC(=O)NCc2ccccc2)CC[C@@]23CCCN2C(=O)CCC[C@@H]13	none
O=C(CN1CCCCC1)Nc1scc2c1c(=O)oc1ccccc12	UHRF1 MBD2 ctr 21
CCc1c(O)nc(SCC(=O)N2CCOCC2)n(-c2ccccc2)c1=O	none
C[C@@H]1CCN(C2CC2)S(=O)(=O)c2ccc(N3CC[C@H](N(C)C)C3)cc2O1	none
FC(F)(F)c1ccc(Cn2ccc3ccc(-c4ccc5ccn(Cc6ccccc6)c5c4)cc32)cc1	none

Assay outcomes as filed in PubChem.
